Measured values as given in article PMC9499614 (ACS chemical biology, 2022).
Where two headings read alike, the source gives them in different places. Values belong to the compound of their own block, whether it stands above or below them.

What was measured:
Sirt7 [1] = target: T1, Sirt7 (Homo sapiens, UniProt Q9NRC8); settings: cited from earlier work; for activity of recombinant apoSirt7 (in words): in vitro
T1 sequence (Q9NRC8 1-400): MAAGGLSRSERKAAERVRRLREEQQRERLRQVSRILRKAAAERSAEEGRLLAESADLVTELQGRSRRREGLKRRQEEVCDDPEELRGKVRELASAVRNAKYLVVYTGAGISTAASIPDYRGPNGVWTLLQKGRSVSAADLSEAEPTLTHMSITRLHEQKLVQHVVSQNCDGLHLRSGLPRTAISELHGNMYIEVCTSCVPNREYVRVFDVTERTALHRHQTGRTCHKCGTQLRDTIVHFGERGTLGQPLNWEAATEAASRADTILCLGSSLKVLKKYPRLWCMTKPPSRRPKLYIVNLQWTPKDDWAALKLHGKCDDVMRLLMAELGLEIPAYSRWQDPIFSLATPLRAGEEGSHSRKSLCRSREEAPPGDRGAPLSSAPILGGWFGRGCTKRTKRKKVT

Sirt7 [2] = target: T1, Sirt7; format: biochemical; settings: saturating H3K18-Deca peptide, variable NAD^+
Procedure, shortened: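 NAD⁺ serially diluted (10-10000 µM) in 50 mM Tris pH 8.0. Mixed 1:1 with 500 µM (pre-mix) H3K18Ac-DNB or H3K18Deca-DNB peptide in 50 mM Tris pH 8.0, 20% DMSO, 1 mM DTT. Pre-incubated 10 min at 37°C. Started with Sirt7 complex carrying 2 µM nicotinamidase, run 30-60 min, quenched with 6% TFA. HPLC monitored at 400 nm; Michaelis-Menten fit.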

[3] = system: acidic patch regions of nucleosomes; assay: LANA-FAM nucleosome binding and competition with Sirt7; set-up: species or system human; settings: LANA-FAM pre-bound to nucleosomes, fluorescence anisotropy
apoSirt7 = target: T2, apoSirt7 (Homo sapiens, UniProt Q9NRC8); assay: Michaelis-Menten kinetics with variable H3K18 acylated peptide, apoSirt7; format: biochemical; settings: uncomplexed Sirt7, H3K18Ac
T2 sequence (Q9NRC8 1-400): T1 sequence (Q9NRC8 1-400)
Procedure, shortened: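 Acylated H3K18 peptide serially diluted in 50 mM Tris pH 8.0 with 20% DMSO. 20 µL of Sirt7 solution was mixed with 20 µL of peptide at 37°C. Reactions were started with 10 µL of 10 mM NAD⁺ stock, run 5-60 min at 37°C and quenched with 6% TFA. Products were resolved by C18 HPLC. Product concentration = deacetylated/acetylated peak ratio × total substrate. Three independent experiments; Michaelis-Menten fit.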

Sirt7-CLB = assay: NanoBit; format: binding; settings: H3K18-acetylated nucleosomes with ADPr
Procedure, shortened: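 Sirt7 was fused C-terminally to the NanoLuc large-bit fragment and purified natively. […] Buffer: 50 mM Tris pH 8.0, 250 µg/ml BSA. Incubated 20 min at RT. NanoGlow substrate added (50x final dilution), equilibrated 5 min at 37°C, luminescence read every 30 s for 15 min.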

[4] = target: Sirt7-CLB (Sirt7 with the NanoLuc large bit fused to its C-terminus) (UniProt Q9NRC8); assay: split reporter

Compound: Sirt7: 400 amino acid protein within the Class III deacetylase family; recombinant, E. coli
activity of recombinant apoSirt7 (in words) (Sirt7 [1]; no reference number at the word, ref [19],[28] in sentence): completely inactive
activity of recombinant apoSirt7 (in words) (Sirt7 [1]; ref [19]): completely inactive
activity of apoSirt7 (in words) (Sirt7 [1]; ref [19],[40]): inactive
Km (Sirt7 [2]; read-out: KM^NAD, 50 mM Tris pH 8.0, 37°C, 30-60 min, HPLC): 680 ± 80 µM
kcat/KM (Sirt7 [2]): 32±4.1 M^−1x s^−1
kcat (Sirt7 [2]; 50 mM Tris pH 8.0, 37°C, 30-60 min, HPLC): 0.022 ± 0.001 s⁻¹
displacement of LANA-FAM from nucleosomes (in words) [3]: Competitive displacement of LANA-FAM peptide from the pre-formed LANA-nucleosomal complex
H3K18 deacetylation activity (in words) (apoSirt7): very low, but readily measurable H3K18 deacetylation activity

reduction in Kd value on ADPr addition (Sirt7-CLB): 2.5 fold
Compound: Nc1ncnc2c1ncn2[C@@H]1O[C@H](COP(=O)(O)OP(=O)(O)OC[C@H]2OC(O)[C@H](O)[C@@H]2O)[C@@H](O)[C@H]1O (stereo partly shown) [ADPr, ADP-ribose]

Kd [4]: 3.75 nM
Compound: H3K18-acetylated small bit nucleosomes (SMB-AcNucs) (from UniProt P0C0S8 1-130; P68431 1-136; P62805 1-103) (complex)
